From PubChem BioAssay
Compounds with a hit are over-represented: about 2.1% of the library has one in this group of screens.
aSyn 5UTR inh – 5' untranslated region of α-synuclein, MLPCN primary screen | alpha-synuclein 5'UTR reporter, inhibitor activity | inhibition, % (tested at 7.5 µM) | 300,000 compounds, 0.82% hits | AID 1813; in the data active = inhibition above about 60%; inconclusive = no clear call, values can overlap the other calls;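 also: H4 neuroglioblastoma cells stably carrying SNCA 5'UTR luciferase fusion; 0% = DMSO wells and 100% = positive control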
EWS-Fli inh – EWS/Fli transcriptional activity inhibition. inhibition, % at 12.6 µM. 350,000 compounds, 0.67% hits. A673 NR0B1-luciferase reporter, viability-normalised;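 active = mean inhibition of at least 50% after viability correction, with every replicate also passing that limit; inconclusive = mean reaches 50% but only one of two replicates passes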;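 also: firefly luciferase signal divided by Alamar Blue viability fluorescence both relative to DMSO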
FN deposit inh – fibronectin deposition inhibition; AH1F fibroblasts, Alexa488-fibronectin deposition fluorescence, overnight; inhibition, % at 12.6 µM; 350,000 compounds, 0.086% hits; AID 743247;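 active = mean inhibition across replicates of 30% or more, regardless of how many single replicates reach that level; inconclusive = mean under 30% yet at least half of replicates reach 30%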;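 also: positive control wells lacked labelled fibronectin entirely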
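Material – AH1F fibroblast monolayer, labelled fibronectin deposition · Reagent – labelled fibronectin 24 nM · Timing – 1 h adhesion, overnight exposure · Measured by – fluorescence at 485 nm excitation, 525 nm emission · Read-out – inhibition of fibronectin deposition signal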
Shn3 inh set2 – Schnurri-3 reporter inhibition in Clone20 osteoblasts | 360,000 compounds, 0.52% hits | Clone20 osteoblast Shn3 3'UTR firefly luciferase, 24 h | AID 588674 | inhibition, % at 12.5 µM;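 active = mean inhibition of at least 75% with every replicate also reaching 75%; inconclusive = mean inhibition at least 75% but some replicate below; inactive = mean inhibition below 75%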;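 also: 0% = median of neutral control wells and 100% = pilot-screen positive control compound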
EBV LMP1 NFkB – inhibitors of Epstein-Barr LMP1-induced NF-kappaB reporter | LMP1-induced NF-kappaB luciferase reporter cells, luminescence | 350,000 compounds, 0.69% hits | inhibition, % at 12.5 µM; in the data active = inhibition above about 41%; inconclusive = no clear call, values can overlap the other calls;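 also: 0% = neutral control wells and 100% = reference inhibitor control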
PAX8 reporter – lowers PAX8-driven luciferase in RMG-I cells. RMG-I TPO-luciferase reporter, SteadyGlo, 24 h. inhibition, % at 12.6 µM. 360,000 compounds, 1.2% hits. AID 652154;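 active = mean replicate inhibition at least 60% with every replicate also reaching 60%; inconclusive = only one of the two criteria is met; inactive = mean below 60% and not all replicates reaching 60%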;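 also: luciferase light reporting Pax8 driven TPO promoter activity; plate controls were median of neutral control wells for no effect and mitoxantrone controls for full effect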
The depositor's hits bear a star; ? = inconclusive; · = no result shown; ! = not confirmed by another sample.

SMILES	aSyn 5UTR inh	EWS-Fli inh	FN deposit inh	Shn3 inh set2	EBV LMP1 NFkB	PAX8 reporter
Cc1noc(C)c1NC(=O)Nc1ccc2c(c1)CC(=O)N([C@@H](C)CO)C[C@H](C)[C@H](CN(C)CC1CCCCC1)O2	·	6.4	·	·	·	·
Cc1ccc2ccc(C(Nc3ccccc3)c3ccccc3)c(O)c2n1 (stereo unspecified)	·	-15.3	18.6	·	·	70.2*
COc1ccc(C(=O)Nc2ccc3c(c2)OC[C@@H](C)N(C(C)=O)C[C@@H](C)[C@@H](OC)CN(C)C3=O)cc1	·	-1.6	-3.3	·	·	·
CCn1c(=O)c2c(cnn2C)c2ccccc21	-4.3	·	1.1	27.3	46.7*	-16.6
CC(C)c1cn(CC[C@@H]2CC[C@H](NS(=O)(=O)c3ccc(Cl)cc3)[C@H](CO)O2)nn1	·	8.4	·	·	·	-5.1
CC(C)c1cn(CC[C@H]2CC[C@@H](NC(=O)Nc3cc(Cl)cc(Cl)c3)[C@@H](CO)O2)nn1	·	4.4	-9.2	·	·	18.6
CN(CC(=O)Nc1ccccc1Cl)C(=O)c1cccc(S(=O)(=O)N2CCN(c3ccc(F)cc3)CC2)c1	-1.4	·	-6.6	88.0*	19.5	17.9
CC(=O)Oc1ccc2ccccc2c1C(NC(=O)Cc1ccccc1)c1ccc(Cl)cc1 (stereo unspecified)	-4.2	·	-1.5	7.2	-6.0	84.7*
O=C(C[C@@H]1CC[C@@H]2[C@H](COC[C@@H](O)CN2C(=O)Nc2cccc(F)c2)O1)NCCCN1CCOCC1	·	-28.5	-11.3	·	·	-31.7
COc1ccc(CN(C)C[C@@H]2OCCCC[C@H](C)Oc3ccc(NC(=O)Nc4ccccc4)cc3C(=O)N([C@H](C)CO)C[C@H]2C)cc1	·	-10.1	9.5	·	·	-5.7
O=C(O)c1ccc(S(=O)(=O)NN=Cc2c[nH]c3ccccc23)cc1	·	3.7	·	6.5	-7.0	34.0
C[C@H](NC(=O)C[C@H]1C=C[C@H](NC(=O)Cc2ccccn2)[C@@H](CO)O1)c1ccccc1	·	·	-3.6	·	·	·
CCN1C(=O)CC(c2ccccc2)N(C2CCCC2)c2nc(Nc3ccc(C(=O)NC4CCN(C)CC4)cc3OC)ncc21 (stereo unspecified)	·	·	·	66.2	-13.8	·
CNC[C@@H]1Oc2cc(C#CC3CCCCC3)ccc2S(=O)(=O)N([C@@H](C)CO)C[C@@H]1C	·	56.0*	1.7	·	·	91.8*
COC(=O)c1cccc(NC(=O)/C=C/c2ccc3c(c2)OCO3)c1	102.3*	·	-15.3	1.2	32.5	-26.6
C[C@H]1CN([C@@H](C)CO)S(=O)(=O)c2ccc(/C=C/c3ccccc3)cc2O[C@H]1CN(C)C(=O)NC1CCCCC1	·	5.1	1.9	-11.7	8.2	70.2*!
C[C@@H]1CN([C@@H](C)CO)C(=O)Cc2cc(NC(=O)Nc3ccc(F)cc3)ccc2O[C@H]1CN(C)CC1CCCCC1	·	13.5	·	·	·	82.1*
COc1cc2c(c(OC)c1OC)-c1ccc(NCc3ccccc3)c(=O)cc1C(NC(C)=O)CC2 (stereo unspecified)	·	36.2	-36.5	21.4	12.4	84.3*
CC(C)NC(=O)Nc1ccc2c(c1)C(=O)N(C)C[C@@H](C)[C@H](CN(C)S(C)(=O)=O)O2	·	·	0.5	·	·	·
C[C@@H]1CN([C@@H](C)CO)C(=O)c2cc(NS(=O)(=O)c3cccs3)ccc2O[C@@H](C)CCCCO[C@H]1CN(C)Cc1ccc(C(=O)O)cc1	·	-5.1	·	·	·	0.1
COc1ccc2cc3c(N)nn(C(=O)c4ccccc4[N+](=O)[O-])c3nc2c1	49.0	-16.3	2.6	13.5	63.0*	-18.5
Cc1ccc(S(=O)(=O)N(C)C[C@H]2Oc3ccc(NC(=O)Nc4ccc(C(F)(F)F)cc4)cc3CC(=O)N([C@@H](C)CO)C[C@H]2C)cc1	·	-7.5	2.9	·	·	98.9*
C[C@H](CO)N1C[C@H](C)[C@@H](CN(C)Cc2ccc(C(F)(F)F)cc2)OCCCC[C@H](C)Oc2ccc(NS(=O)(=O)c3cccs3)cc2C1=O	·	13.7	·	·	·	70.8*
Cc1ccc(/C=N/NC(=O)c2csc3c2CCCC3)cc1	-24.4	·	·	-5.9	-0.1	·
C[C@@H]1CN([C@@H](C)CO)C(=O)c2cc(NC(=O)c3ccncc3)ccc2O[C@@H](C)CCCCO[C@H]1CN(C)Cc1ccc(C(F)(F)F)cc1	·	2.1	-2.8	·	·	51.4
SMILES	aSyn 5UTR inh	EWS-Fli inh	FN deposit inh	Shn3 inh set2	EBV LMP1 NFkB	PAX8 reporter
COc1ccc(-c2csc3ncnc(NCCCO)c23)cc1	29.9	2.6	3.0	9.6	51.7*	-18.0
Cc1[nH]c(=S)[nH]c(=O)c1CCOc1ccccc1	6.8	·	·	2.2	2.3	·
O=C(C[C@@H]1C[C@@H]2c3cc(NS(=O)(=O)c4ccc(F)cc4)ccc3O[C@@H]2[C@@H](CO)O1)NCc1ccc(Oc2ccccc2)cc1	·	35.6	·	·	·	106.5*
CCCNC(=O)Nc1ccc2c(c1)OC[C@@H](C)N(Cc1ccc(-c3ccccn3)cc1)C[C@@H](C)[C@H](OC)CN(C)C2=O	·	-3.2	-1.9	·	·	94.9*
CCN1c2ccccc2N(C)C1(C)c1ccccc1 (stereo unspecified)	·	·	·	89.1*	7.9	·
COc1ccc(S(=O)(=O)Nc2ccc3c(c2)C(=O)N([C@@H](C)CO)C[C@@H](C)[C@H](CN(C)C(=O)Nc2cccc4ccccc24)OCCCC[C@H](C)O3)cc1	·	-5.0	·	·	·	16.4
Cc1noc(C)c1NC(=O)Nc1ccc2c(c1)CC(=O)N([C@@H](C)CO)C[C@H](C)[C@H](CN(C)Cc1ccc(C(F)(F)F)cc1)O2	·	4.9	-18.1	·	·	71.8*
O=C(CCS(=O)(=O)c1ccccc1)Nc1ncc([N+](=O)[O-])s1	-25.8	-9.1	7.0	-4.7	1.7	78.2*
O=C(N[C@@H]1C=C[C@H](CC(=O)N2CCOCC2)O[C@@H]1CO)c1ccccn1	·	4.5	-5.4	·	·	-4.4
CNC[C@H](CC1CCCCC1)NC[C@H](Cc1ccccc1)NCCC12CC3CC(CC(C3)C1)C2	125.4*	26.5	60.1*	97.8*	-14.2	77.3*
Cn1nnnc1Sc1ncnc2scc(-c3ccc[nH]3)c12	·	-16.2	8.1	70.9	-9.7	99.1*
C[C@@H]1CN([C@@H](C)CO)S(=O)(=O)c2ccc(C#CC(C)(C)O)cc2O[C@@H]1CN(C)Cc1ccc(-c2ccccc2)cc1	·	29.8	5.7	·	·	·
C=CCn1c(O)c(N=NC(=O)c2ccccc2NS(=O)(=O)c2cccs2)c2ccccc21	18.3	-4.1	-6.3	-7.5	-0.4	-1.2
O=C(C[C@H]1C[C@@H]2c3cc(NC(=O)Nc4ccc(C(F)(F)F)cc4)ccc3O[C@@H]2[C@@H](CO)O1)NCc1ccc(Cl)cc1	·	21.0	·	·	·	88.7*
CC1CCN(c2nc3ccc(C(=O)O)cc3s2)CC1	106.0*	·	·	55.2	62.9*	·
CCC(CC)c1nnc(NC(=O)CCS(=O)(=O)Cc2ccccc2)s1	17.6	8.5	9.3	-38.3	1.1	61.6*
C[C@H]1CN([C@@H](C)CO)C(=O)c2cc(C#CCN(C)C)cnc2O[C@H]1CN(C)C(=O)c1cccc(F)c1	·	-10.3	-3.3	·	·	·
